Where two headings read alike, the source gives them in different places.
How the values were obtained:
human A3AR (hA3AR) [1] = target: T1, human A3AR (hA3AR) (Homo sapiens, UniProt P0DMS8); assay: cell-based; conditions: CHO, read-out: Stable A3AR CHO cell line^B / Emax (%)
T1 sequence (P0DMS8 1-318): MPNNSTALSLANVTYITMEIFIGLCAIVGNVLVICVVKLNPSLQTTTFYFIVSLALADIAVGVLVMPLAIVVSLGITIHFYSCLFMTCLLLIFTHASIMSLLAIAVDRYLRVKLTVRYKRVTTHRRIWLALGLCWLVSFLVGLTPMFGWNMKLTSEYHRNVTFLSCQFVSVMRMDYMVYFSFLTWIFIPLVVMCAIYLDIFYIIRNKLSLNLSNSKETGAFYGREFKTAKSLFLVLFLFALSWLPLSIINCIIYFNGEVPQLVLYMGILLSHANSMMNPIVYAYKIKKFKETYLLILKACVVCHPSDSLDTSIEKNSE

[2] = target: T2, hA3AR-NanoBit-βarr2 (A3AR-LgBit with SmBit-βarr2) (Homo sapiens, UniProt P0DMS8); assay: cell-based; conditions: HEK-293T, read-out: Stable A3AR NanoBit® HEK293T cell line^A / Emax (%)
T2 sequence (P32121 whole entry partner, one chain of several): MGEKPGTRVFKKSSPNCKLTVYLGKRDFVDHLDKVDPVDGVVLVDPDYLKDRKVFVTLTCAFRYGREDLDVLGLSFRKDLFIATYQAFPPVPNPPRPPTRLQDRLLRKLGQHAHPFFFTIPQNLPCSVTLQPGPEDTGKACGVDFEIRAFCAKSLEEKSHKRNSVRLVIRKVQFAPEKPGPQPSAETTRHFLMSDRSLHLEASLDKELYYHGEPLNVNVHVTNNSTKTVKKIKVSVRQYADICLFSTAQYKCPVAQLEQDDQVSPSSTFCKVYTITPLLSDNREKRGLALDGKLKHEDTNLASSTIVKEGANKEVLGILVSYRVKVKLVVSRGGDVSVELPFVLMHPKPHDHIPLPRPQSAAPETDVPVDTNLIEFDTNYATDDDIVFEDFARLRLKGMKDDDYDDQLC

human A3AR (hA3AR) [3] = target: T1, human A3AR (hA3AR); assay: […]I-AB-MECA competition, CHO membranes; format: binding
[4] = target: T2, hA3AR-NanoBit-βarr2 (A3AR-LgBit with SmBit-βarr2); assay: NanoBit βarr2 recruitment, luminescence AUC; format: cell-based
[5] = target: T2, hA3AR-NanoBit-βarr2 (A3AR-LgBit with SmBit-βarr2); assay: cell-based; conditions: HEK-293T, read-out: Stable A3AR NanoBit® HEK293T cell line^A / Emax (%); remark: listed apart in the source
human A3AR (hA3AR) [6] = target: T1, human A3AR (hA3AR); assay: inhibition of forskolin-stimulated cAMP, CHO cells; format: cell-based
[7] = target: T2, hA3AR-NanoBit-βarr2 (A3AR-LgBit with SmBit-βarr2); assay: NanoBit βarr2 recruitment, luminescence AUC; format: cell-based; conditions: agonism; stable HEK293T cells, room temperature, Opti-MEM I
How it was run: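 Stable HEK293T line retrovirally co-transduced with A3AR-LgBit and SmBit-βarr2, FACS-sorted on co-expressed EGFP/dNGFR. Cells on PDL-coated plates at 5×10^4/well overnight (37°C, 5% CO2), washed twice, detection reagent added, luminescence equilibrated. Agonist added at final 100 pM–25 µM (≤0.5% DMSO), luminescence followed ≥90 min. DMSO solvent blank (0.001–0.5%) in each run.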

human A3AR (hA3AR) [8] = target: T1, human A3AR (hA3AR); assay: inhibition of forskolin-stimulated cAMP, CHO cells; format: cell-based; conditions: agonism; 10 µM forskolin, 10 µM rolipram, adenosine deaminase

Emax (human A3AR (hA3AR) [1]) [%]	Emax [2] [%]	EC50 [4] [nM]	Emax [5] [%]	SMILES	also measured
97.8 ± 0.1	68.4 ± 5.3			CNC(=O)[C@@]12C[C@@H]1[C@@H](n1cnc3cnc(C#Cc4ccc(Cl)s4)nc31)[C@H](O)[C@@H]2O [MRS7220]	
107 ± 26	84.5 ± 6.4			CNC(=O)[C@@]12C[C@@H]1[C@@H](n1cnc3c(C)nc(C#Cc4ccc(Cl)s4)nc31)[C@H](O)[C@@H]2O [MRS7195]	
		5.62	102 ± 3.6	CNC(=O)[C@@]12C[C@@H]1[C@@H](n1cnc3c(NC)nc(C#Cc4ccccc4Cl)nc31)[C@H](O)[C@@H]2O [MRS5663]	
		4.68	92.5 ± 2.4	CNC(=O)[C@@]12C[C@@H]1[C@@H](n1cnc3c(NC)nc(C#Cc4ccccc4OC)nc31)[C@H](O)[C@@H]2O [MRS5967]	
95.5 ± 2.3	74.4 ± 2.3			CCNc1cc(C#Cc2ccc(Cl)s2)nc2c1ncn2[C@H]1[C@H](O)[C@H](O)[C@]2(C(=O)NC)C[C@H]12 [MRS7144]	
		21.4	94.5 ± 4.8	CCCNc1nc(C#Cc2ccc(Cl)s2)nc2c1ncn2[C@H]1[C@H](O)[C@H](O)[C@]2(C(=O)NC)C[C@H]12 [MRS7154]	
56 ± 4.8	9.8 ± 1.2			O[C@@H]1[C@H](O)[C@@H]2C[C@@H]2[C@H]1n1cnc2c(NC(C3CC3)C3CC3)nc(Cl)nc21 [MRS5474]	
	83.5 ± 4.6			CNC(=O)[C@@]12C[C@@H]1[C@@H](n1cnc3c(NCc4cccc(Cl)c4)nc(C#Cc4ccc(F)c(F)c4)nc31)[C@H](O)[C@@H]2O [MRS5698]	
41 ± 5	13 ± 1.6			Nc1nc(Cl)nc2c1ncn2[C@H]1[C@H](O)[C@H](O)[C@]2(CO)C[C@H]12 [MRS1873]	
	5.2 ± 0.4	24.5		O[C@@H]1[C@H](O)[C@@H]2C[C@@H]2[C@H]1n1cnc2c(NCc3cccc(I)c3)nc(Cl)nc21 [MRS5127]	EC50 (human A3AR (hA3AR) [6]): 12.6 nM
1 ± 7				CCOC(=O)[C@@]12C[C@@H]1[C@@H](n1ccc3c(NC)nc(C#Cc4ccc(Cl)s4)nc31)[C@H](O)[C@@H]2O [MRS7299]	EC50 (human A3AR (hA3AR) [6]): > 10000 nM; LogEC50 (NA, not significantly active at 10 μM) [7]: > 10 µM
		1200	46.8 ± 3.3	CNC(=O)[C@@]12C[C@@H]1[C@@H](n1cnc3c(NCc4cccc(Cl)c4)nc(C#Cc4ccc(-c5ccccc5)cc4)nc31)[C@H](O)[C@@H]2O [MRS5679]	
		50.1	13.6 ± 1.6	CCOC(=O)[C@@]12C[C@@H]1[C@@H](n1cnc3c(NC)nc(C#Cc4ccc(Cl)s4)nc31)[C@H](O)[C@@H]2O [MRS7232]	Ki (human A3AR (hA3AR) [3]): 5.38 ± 0.03 nM
97.3 ± 2.9	91.6 ± 3.4			CNC(=O)[C@@]12C[C@@H]1[C@@H](n1cnc3c(NC)nc(C#Cc4cccs4)nc31)[C@H](O)[C@@H]2O [MRS5917]	
		55	78.2 ± 1.8	CNC(=O)[C@@]12C[C@@H]1[C@@H](n1cnc3c(NC)nc(C#Cc4ccc(Cl)s4)cc31)[C@H](O)[C@@H]2O [MRS7173]	Ki (human A3AR (hA3AR) [3]): 1.56 ± 0.2 nM
			95 ± 4	CNC(=O)[C@@]12C[C@@H]1[C@@H](n1cnc3c(NC)nc(C#Cc4ccc(Cl)s4)nc31)[C@H](O)[C@@H]2O [MRS5980]	

Continued, compound first:

SMILES	Emax (human A3AR (hA3AR) [1]) [%]	Emax [2] [%]	EC50 [4] [nM]	Emax [5] [%]	also measured
OC[C@H]1O[C@@H](n2cnc3c(Nc4ccccc4)ncnc32)[C@H](O)[C@@H]1O [N^6-phenyl-adenosine]			589	75.8 ± 3	Ki (human A3AR (hA3AR) [3]): 14.9 ± 3.1 nM
C[C@H](Cc1ccccc1)Nc1ncnc2c1ncn2[C@@H]1O[C@H](CO)[C@@H](O)[C@H]1O [R-PIA]	102 ± 6	56.6 ± 1.9			
OC[C@H]1O[C@@H](n2cnc3c(NCc4ccccc4)ncnc32)[C@H](O)[C@@H]1O [N^6-benzyl-adenosine]			851	34.9 ± 2.3	
CNC(=O)[C@H]1O[C@@H](n2cnc3c(NCc4cccc(I)c4)ncnc32)[C@H](O)[C@@H]1O [IB-MECA]		78.4 ± 2.5			
OC[C@H]1O[C@@H](n2cnc3c(NC4CCCC4)cc(Cl)nc32)[C@H](O)[C@@H]1O [DCCA]			1480	5.8 ± 0.2	Ki (human A3AR (hA3AR) [3]): 244 ± 37 nM
CCNC(=O)[C@H]1O[C@@H](n2cnc3c(N)ncnc32)[C@H](O)[C@@H]1O [NECA]	103				
CCNC(=O)[C@H]1O[C@@H](n2cnc3c(N)nc(NCCc4ccc(CCC(=O)O)cc4)nc32)[C@H](O)[C@@H]1O [CGS21680]	98 ± 5	99 ± 5.5			
C[C@@H](Cc1ccccc1)Nc1ncnc2c1ncn2[C@@H]1O[C@H](CO)[C@@H](O)[C@H]1O [S-PIA]	97 ± 3	51 ± 1.4			
OC[C@H]1O[C@@H](n2cnc3c(NC4CCCC4)ncnc32)[C@H](O)[C@@H]1O [CPA]	97 ± 4	56.9 ± 3.7			
NCCNC(=O)Cc1ccc(NC(=O)Cc2ccc(Nc3ncnc4c3ncn4[C@@H]3O[C@H](CO)[C@@H](O)[C@H]3O)cc2)cc1 [ADAC, N^6-[4-[[[4-[[[(2-aminoethyl)amino]carbonyl]methyl]anilino]-carbonyl]methyl]phenyl]adenosine]	103 ± 4	73.7 ± 3.1	245		Ki (human A3AR (hA3AR) [3]): 13.3 ± 3 nM
OC[C@H]1O[C@@H](n2cnc3c(NC4CCCC4)nc(Cl)nc32)[C@H](O)[C@@H]1O [CCPA]	0	33.5 ± 2.7			LogEC50 (NA, not significantly active at 10 μM) (human A3AR (hA3AR) [8]): > 10 µM

From paper PMC6530469 (Biochemical pharmacology, 2018)
